Source: PubChem
STAT3 inh-1: STAT3 signaling inhibition. U3A cells, IL-6 STAT3-luciferase reporter, luminescence; host cell line lacks STAT1. inhibition, % at 5.5 µM. 190,000 compounds, 0.89% hits. AID 862;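 active = inhibition above the mean inhibition across all screened compounds plus 3 SD, cut at about 44% in these data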;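 also: 0% = DMSO only wells and 100% = 100 µM nifuroxazide control wells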
STAT1 inh: inhibitors of IFN-gamma induced STAT1 signaling; NIH 3T3 STAT1-luciferase reporter, luminescence; inhibition, % at 5.5 µM; 200,000 compounds, 0.35% hits; AID 920;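 active = inhibition above a set limit, the mean inhibition across all tested compounds plus 3 SD, cut at about 34% in these data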;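 also: 0% = IFN-gamma with DMSO and 100% = IFN-gamma with 300 µM nifuroxazide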
KCC2 mod: KCC2 (human) Cl- transport modulation. KCC2 cells, thallium flux FluoZin-2 fluorescence. 190,000 compounds, 2.2% hits. B-score of Tl+ flux slope (higher = more flux/activation; lower = inhibition) at 10 µM. Q9H2X9. AID 1456;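 active = thallium flux slope and its plate-corrected score both differing from the plate sample mean at a set confidence after two filtering rounds, in either direction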;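 also: slope of fluorescence scaled to starting intensity during 10 to 20 s after thallium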
Target sequence (Q9H2X9 whole entry, looked up): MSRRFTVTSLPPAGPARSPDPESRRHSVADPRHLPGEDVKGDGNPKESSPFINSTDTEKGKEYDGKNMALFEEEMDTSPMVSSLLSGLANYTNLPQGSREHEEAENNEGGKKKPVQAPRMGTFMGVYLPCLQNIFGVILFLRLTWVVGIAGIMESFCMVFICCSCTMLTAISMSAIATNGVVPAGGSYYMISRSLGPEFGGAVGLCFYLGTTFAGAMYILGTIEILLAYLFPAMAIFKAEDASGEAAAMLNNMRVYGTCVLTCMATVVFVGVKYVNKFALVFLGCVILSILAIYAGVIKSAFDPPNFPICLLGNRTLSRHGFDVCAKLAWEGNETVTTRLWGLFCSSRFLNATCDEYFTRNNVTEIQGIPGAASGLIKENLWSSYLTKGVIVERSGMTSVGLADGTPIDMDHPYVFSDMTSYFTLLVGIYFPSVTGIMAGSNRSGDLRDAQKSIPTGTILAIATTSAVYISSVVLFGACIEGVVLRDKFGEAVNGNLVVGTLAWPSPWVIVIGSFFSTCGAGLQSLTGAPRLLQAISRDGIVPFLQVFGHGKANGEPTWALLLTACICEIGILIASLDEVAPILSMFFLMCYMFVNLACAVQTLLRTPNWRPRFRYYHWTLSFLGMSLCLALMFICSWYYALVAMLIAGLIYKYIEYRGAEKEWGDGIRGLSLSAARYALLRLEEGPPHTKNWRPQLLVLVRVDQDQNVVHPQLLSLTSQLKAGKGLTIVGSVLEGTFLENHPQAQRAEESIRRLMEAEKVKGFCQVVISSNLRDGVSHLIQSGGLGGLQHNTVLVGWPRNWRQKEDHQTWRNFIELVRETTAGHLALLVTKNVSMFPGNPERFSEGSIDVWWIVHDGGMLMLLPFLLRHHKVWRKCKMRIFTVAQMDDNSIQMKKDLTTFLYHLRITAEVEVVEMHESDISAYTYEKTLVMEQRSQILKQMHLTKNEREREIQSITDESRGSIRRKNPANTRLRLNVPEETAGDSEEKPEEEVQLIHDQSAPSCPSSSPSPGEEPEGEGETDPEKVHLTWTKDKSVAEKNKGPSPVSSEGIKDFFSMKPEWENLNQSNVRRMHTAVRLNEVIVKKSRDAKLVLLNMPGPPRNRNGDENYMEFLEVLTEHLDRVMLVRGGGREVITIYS
HSV replic up: HSV replication enhancement | 220,000 compounds, 0.005% hits | HSV replication augmentation in cells, fold increase | maximum fold increase; in the data active = maximum fold increase above about 1.5; inconclusive = no clear call, values can overlap the other calls; tested in PC3 cells
STAT3 act: increases IL-6 driven STAT3 reporter signal | U3A cells, IL-6 STAT3-luciferase reporter, luminescence; 100% = signal with IL-6 EC80 alone | activation (% of control), % at 5.6 µM | 190,000 compounds, 0.91% hits;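 active = activation above the screen-wide mean of compound activation plus 3 SD, cut at about 130% in these data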;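 also: 0% = background luminescence of wells with medium and substrate only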
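system = STAT3-luciferase reporter U3A cells | reagent = IL-6 stimulus at 33 ng/mL final | timing = 1 h compound pre-exposure, 6 h IL-6 stimulation, 37 °C | measured by = luminescence | evaluation = % activation versus median of IL-6-stimulated wells | control set = IL-6-only wells as 100% reference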
STAT1 activator: increases IFN-gamma driven STAT1 reporter signal. NIH 3T3 STAT1-luciferase reporter, luminescence; 100% = IFN-gamma alone, no compound. activation (% of control), % at 5.5 µM. 200,000 compounds, 2.6% hits. AID 932;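 active = activation above the screen-wide mean activation plus 3 SD, cut at about 130% in these data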;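 also: raw ratio to IFN-gamma control signal so 100% means no change and 0% no light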
STAT3 inh-2: STAT3 inhibition, confirmation assay | AID 1265 | 1,200 compounds, 45% hits | inhibition, % at 5.7 µM | U3A cells, IL-6 STAT3 luciferase reporter, luminescence; cell line lacks STAT1 | shares compounds with STAT3 inh-1;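 active = inhibition above the hit cutoff computed for the primary STAT3 screen, cut at about 44% in these data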;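 also: 0% = IL-6 plus DMSO and 100% = IL-6 plus nifuroxazide control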
NFkB inh STAT3ct: counter-screen for STAT3 inhibitors: NF-kappaB inhibition; shares compounds with STAT3 inh-1; HEK293T NF-kB luciferase reporter, TNF-alpha induced; inhibition, % at 5.7 µM; 1,200 compounds, 36% hits; AID 1308;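 active = inhibition above the mean of solvent-only control wells plus 3 SD, cutoff set per campaign, cut at about 13% in these data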;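 also: 0% = TNF-alpha with DMSO and 100% = TNF-alpha with MG high control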
STAT1 inh 2: inhibits STAT1, counter-screen to STAT3 inhibitors. NIH 3T3 STAT1-luciferase reporter, IFN-gamma induced, luminescence. 1,200 compounds, 27% hits. inhibition, % at 5.7 µM. shares compounds with STAT3 inh-1;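 active = inhibition above the mean plus 3 SD of solvent-only control wells, limit set per screening run, cut at about 16% in these data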;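 also: 0% = DMSO with IFN-gamma and 100% = nifuroxazide control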
STAT1 activ conf: STAT1 activation, confirmation assay; 1,200 compounds, 97% hits; NIH 3T3 STAT1-luciferase reporter, IFN-gamma potentiation, luminescence; 100% = IFN-gamma EC80 alone, no compound; AID 1262; shares compounds with STAT1 activator; activation (% of control), % at 5.7 µM;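 active = activation above a set limit carried over from the earlier primary STAT1 screen, cut at about 140% in these data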;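 also: simple ratio to median IFN-gamma plus DMSO wells so 0% means no light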
NFkB act: counter-screen for STAT1 activators: NF-kappaB activation; HEK293T NF-kB luciferase reporter, TNF-alpha stimulated, luminescence; 100% = TNF-alpha with vehicle only; 1,200 compounds, 43% hits; activation (% of control), % at 5.7 µM; AID 1306; shares compounds with STAT1 activator;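 active = activation above the mean of solvent-only control wells plus 3 SD, set per campaign, cut at about 130% in these data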;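 also: TNF-alpha given at a submaximal dose yielding about 80% of full reporter signal; values are well signal over median control so 100% means no change and 0% no light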
STAT3 act STAT1c: activates human STAT3, counter-screen to STAT1 activators; shares compounds with STAT1 activator; U3A cells STAT3-luciferase reporter, IL-6, luminescence; cells lack STAT1; 100 = IL-6 alone, no compound effect; activation (% of control), % at 5.7 µM; 1,200 compounds, 46% hits; AID 1316;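 active = activation above the solvent-only control well mean plus 3 SD, set per plate batch, cut at about 110% in these data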;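 also: 0% = no luminescence and 100% = median IL-6 plus DMSO wells; higher means more STAT3 reporter activation so hits are non-selective activators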
KCC2 secondary: confirmation of human KCC2 transport modulators. shares compounds with KCC2 mod. HEK293-KCC2, thallium flux, FluoZin2 fluorescence; active compounds read high. normalised thallium flux (F/F0 slope) at 10 µM. 3,700 compounds, 15% hits;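 active = thallium flux slope above the same plate's solvent-only control mean plus 3 SD; inconclusive = the two replicate wells disagree; inactive = no significant difference from solvent-only control wells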
KCC2 bumet counter: thallium flux persisting under bumetanide in KCC2 cells, counter-screen secondary assay | normalized thallium flux at 10 µM | 3,700 compounds, 49% hits | AID 1714 | shares compounds with KCC2 mod | HEK293-KCC2 + bumetanide/ouabain, thallium flux FluoZin2; active compounds read high;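 active = thallium entry rate above the same plate's blocked-transporter control wells by more than 3 SD; inconclusive = the two repeat wells disagree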;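 also: raw slope of fluorescence over initial fluorescence between 10 and 20 s after thallium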
KCC2 secondary2: KCC2 (human) modulation, second secondary assay; shares compounds with KCC2 mod; HEK293-KCC2, thallium flux FluoZin2 fluorescence; actives lie on both sides; F/F0 rise rate, 10–20 s post-thallium; normalized thallium flux at 10 µM; 3,700 compounds, 23% hits; AID 1715;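 active = thallium flux slope more than 3 SD above or below the plate's solvent-only control mean, mostly below; inconclusive = the two repeat wells disagreed; inactive = no significant shift from solvent-only controls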;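 also: raw slope with 0.1% DMSO as baseline and bumetanide as block control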
HEK293 Tl flux: counter-screen for KCC2 modulators: effect in parental HEK293 cells | shares compounds with KCC2 mod | thallium flux FluoZin2, ouabain; baseline-ratio fluorescence slope, 10–20 s after thallium | thallium flux rate (normalised fluorescence) at 10 µM | 3,700 compounds, 46% hits;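 active = thallium flux rate significantly above the same plate's solvent-only control wells, beyond their mean plus 3 SD; inconclusive = the two replicate wells gave conflicting results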
KCC2 retest ouab: modulates human KCC2 on retest with ouabain | shares compounds with KCC2 mod | HEK293-KCC2, thallium flux FluoZin2 fluorescence; bidirectional: low = inhibitor, high = activator | raw Tl+ flux slope (below DMSO = inhibition, above = activation) at 10 µM | 3,700 compounds, 48% hits;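 active = thallium flux slope beyond 3 SD from same-plate DMSO control mean in most replicates, usually higher, sometimes lower; inconclusive = repeat tests gave conflicting results; inactive = no significant difference from controls in most replicates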;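 also: slope of initial-normalized fluorescence between seconds 10 and 20 after thallium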
HEK293 Tl flux2: acts in parental HEK cells, second KCC2 counter-screen | shares compounds with KCC2 mod | HEK293 parental, thallium flux FluoZin-2 fluorescence slope | thallium flux slope at 10 µM | 3,700 compounds, 33% hits;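 active = thallium flux slope above the same plate's solvent-control mean plus 3 SD in both duplicate wells; inconclusive = duplicate wells that disagreed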;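 also: run without ouabain in cells lacking the KCC2 cotransporter; slope of fluorescence scaled to its starting value between 10 and 20 s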
* hit, by the source's call; i = inactive; ? = inconclusive; / = no result shown. In the library only some 5.5% were active in any assay of this set; here they are far more common.

SMILES | STAT3 inh-1 | STAT1 inh | KCC2 mod | HSV replic up | STAT3 act | STAT1 activator | STAT3 inh-2 | NFkB inh STAT3ct | STAT1 inh 2 | STAT1 activ conf | NFkB act | STAT3 act STAT1c | others
O=[N+]([O-])c1ccc(/C=N/N=C/c2ccc([N+](=O)[O-])o2)o1 | 58* | -89 | -0.47 | i | 54 | 182* | 13 | -47 | -46 | 135* | 138* | 85
C/C(=N\NC(=O)c1cc(-c2ccc(C)s2)[nH]n1)c1ccco1 | 20 | -13 | -1.6 | i | 86 | 112 | / | / | / | / | / | /
CCN(CC)c1ccc(NC(=O)c2ccccc2)cc1S(=O)(=O)Nc1ccccc1OC | -5 | -5 | 0.16 | i | 106 | 104 | / | / | / | / | / | /
O=c1c2c(nc3cc(-c4ccc(F)cc4)[nH]n13)CCCC2 | 53* | -84 | 0.61 | i | 56 | 177* | 19 | -27 | -133 | 240* | 115 | 93
COc1ccc(/C=N/Nc2cc(OC)ncn2)cc1 | 51* | -59 | 1.1 | i | 59 | 152* | 3 | -25 | -139 | 228* | 98 | 84
CCOC(=O)Cc1csc(N/N=C/c2ccc(C(F)(F)F)cc2)n1 | 60* | 26 | / | / | 57 | 77 | 22 | 13* | -47 | / | / | /
COc1ccc(C(=O)N=c2nc3ccccn3s2)cc1 | 57* | -91 | -0.016 | i | 55 | 182* | 16 | -40 | -189 | 313* | 120 | 94
CCN(CC)S(=O)(=O)c1ccc2c(c1)nc(CCC(=O)Nc1ccccc1Cc1ccccc1)n2CC | -5 | 2 | -1.3 | i | 104 | 99 | / | / | / | / | / | /
CCOC(=O)/C(C#N)=C\c1cc(C)n(-c2ccccc2)c1C | 45* | -71 | -0.37 | i | 64 | 165* | 0 | -35 | -149 | 238* | 113 | 115*
CCCOC(=O)Nc1ccc(S(=O)(=O)Nc2ncccn2)cc1 | / | / | 0.092 | i | / | / | / | / | / | / | / | /
COc1ccc(N=Cc2[nH]c3ccccc3c2O)cc1 | -16 | -7 | -2.7 | i | 117 | 106 | / | / | / | / | / | /
O=C1c2cccc3cccc(c23)C(=O)N1CCCc1n[nH]c(=S)n1-c1ccccc1 | 23 | -4 | 0.22 | i | 87 | 104 | / | / | / | / | / | /
O=C(O)/C=C/c1ccc([N+](=O)[O-])o1 | 2 | 5 | 0.23 | i | 102 | 95 | / | / | / | / | / | /
CCN(CC)S(=O)(=O)c1ccc(C(=O)OCC(=O)Nc2ccc(-c3nc4ccc(C)cc4s3)cc2)cc1 | 47* | -60 | 0.71 | i | 60 | 153* | 30 | -22 | -74 | 175* | 114 | 74
CCSc1ncc(/C=N/Nc2ccccc2)n1C | -12 | 0 | -1.5 | i | 115 | 100 | / | / | / | / | / | /
Cc1ccccc1-n1c(SCC(=O)NCc2cccs2)nc2ccccc2c1=O | -8 | -3 | -0.7 | i | 103 | 103 | / | / | / | / | / | /
COc1ccc(Br)c(C(=O)NC2CCCC2)c1 | 8 | -4 | 0.27 | / | 100 | 104 | / | / | / | / | / | /
Cc1cnc(NC(=O)c2sc3ccccc3c2Cl)s1 | 64* | -65 | 2 | i | 46 | 159* | 15 | 24* | -50 | 172* | 71 | 79
O=C(Nc1nc(-c2cccc3ccccc23)cs1)c1cnccn1 | 19 | 0 | 0.9 | i | 85 | 100 | / | / | / | / | / | /
Cc1ccsc1/C=N/NC(=O)c1c[nH]c2ccccc12 | -22 | -28 | -0.63 | i | 127 | 126 | / | / | / | / | / | /
N#C/C(=C\c1ccc(N2CCOCC2)o1)c1nc2ccccc2[nH]1 | 66* | -66 | i | ? | 45 | 160* | 14 | -28 | -163 | 255* | 113 | 90
Cc1ccc(C(=O)/C=C/Nc2ccccc2C(N)=O)cc1 | 76* | -11 | -3.3* | i | 36 | 110 | 38 | 8 | -63 | / | / | / | KCC2 secondary=0.017;KCC2 bumet counter=0.0065*;KCC2 secondary2=?;HEK293 Tl flux=0.007;KCC2 retest ouab=0.015;HEK293 Tl flux2=0.01
CCc1nnc(NC(=O)c2ccc(OC)cc2OC)s1 | 49* | -47 | 0.48 | i | 57 | 143* | 13 | -28 | -118 | / | / | /
Cc1csc(NC(=O)CCCSc2nc3ccccc3s2)n1 | -7 | 7 | -2.6 | i | 110 | 94 | / | / | / | / | / | /
O/N=C\c1cccn1-c1ccc(Br)cc1 | 10 | 0 | / | i | 97 | 100 | / | / | / | / | / | / | KCC2 secondary=0.0083;KCC2 bumet counter=0.006;KCC2 secondary2=0.03;HEK293 Tl flux=0.0059;KCC2 retest ouab=0.019;HEK293 Tl flux2=0.0097
